Here are results for one molecule from ChEMBL document CHEMBL4152358, “In vitro and in vivo anti-inflammatory properties of imine resveratrol analogues” (Bioorg Med Chem, 2018).

Broadly, the inhibition is how much of the control response was suppressed. For orientation: pIC50 means −log10 of the IC50, conventionally taken in molar units.

pIC50: −log10 of the molar value. The source made the active and inactive calls. The calls are words filed in the database; no cut-off is given here.

Series [1] concerns RAW264.7. Nature of the series: Antiinflammatory activity in mouse RAW264.7 cells assessed as inhibition of LPS-induced IL-6 production by measuring IL-6 levels incubated with LPS for 1 hr followed by compound addition measured after 48 hrs by ELISA (reference value: 2.9 +/- 0.3 ng/ml). Type of series: functional. Background: In an ELISA, binding on a coated surface is turned into a signal by an enzyme label.

The test system of series [2] is Mus musculus. Nature of the series: Inhibition of myeloperoxidase activity in ear tissue of croton oil-induced Balb/c mouse ear edema model at 0.1 mg/ear administered topically immediately post croton oil treatment by spectrophotometric method. Type of series: functional, organism-based. The method, boiled down: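 Ear tissue homogenized in PBS and the pellet resuspended in 0.5% HTAB, then given 3 freeze/thaw cycles. Cleared supernatant mixed 1:1 with 6 mM o-phenylenediamine in 10 mM citrate pH 4.5, with 20% H₂O₂ added. Stopped after 15 min with 1 M H₂SO₄ and read spectrophotometrically.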

Series [3] is described as follows: Antioxidant activity assessed as DPPH radical scavenging activity after 30 mins by spectrophotometric method. Type of series: functional. The essentials: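 Left 30 min at room temperature in the dark and absorbance read at 510 nm. IC50 taken graphically from the linear range of the concentration versus scavenging plot. Run twice, each in triplicate.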
For series [4], the system named is RAW264.7. The series is described as follows: Cytotoxicity against mouse RAW264.7 cells assessed as reduction in cell viability at 50 uM after 48 hrs by MTT assay. Type of series: cell-based. Conditions: raw264.7, 48 h. The essentials:
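RAW264.7 cells seeded at 2 x 10⁵/well and grown 24 h, then exposed to 25 or 50 µM (ethanol ≤1%) for 48 h. MTT 0.5 mg/mL added for 2 h at 37 °C, formazan dissolved in DMSO, OD read at 595 nm. Viability given relative to untreated control, mean SD.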
(Formazan colour is commonly taken as a measure of viable cells.)

Series [5] deals with Mus musculus. The series is described as follows: Inhibition of CCL-2 production in ear tissue of croton oil-induced Balb/c mouse ear edema model at 0.1 mg/ear administered topically immediately post croton oil treatment by ELISA. It counts as functional, organism-based. The method, boiled down:
(§1)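 Half of each ear plug from the 4 h croton oil edema test (topical 0.1 mg/ear) was homogenized in extraction buffer (BSA 0.5%, PMSF 0.1%, […], EDTA 10mM, aprotinin 20kIU/ml) and spun at 440g for 15 min at 4 °C. IL-1β, IL-6 or CCL-2 in the supernatant measured by ELISA.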

The subject of series [6] is RAW264.7. The series is described as follows: Antiinflammatory activity in mouse RAW264.7 cells assessed as inhibition of LPS-induced CCL-2 production by measuring CCL-2 levels incubated with LPS for 1 hr followed by compound addition measured after 48 hrs by ELISA (reference value: 12.73 +/- 0.10 ng/ml). Type of series: functional.
Series [7] has as its system Mus musculus. The series is described as follows: Inhibition of IL-6 production in ear tissue of croton oil-induced Balb/c mouse ear edema model at 0.1 mg/ear administered topically immediately post croton oil treatment by ELISA. Type of series: functional, organism-based. The method, boiled down: as §1
The subject of series [8] is RAW264.7. Nature of the series: Antiinflammatory activity in mouse RAW264.7 cells assessed as inhibition of LPS-induced IL-12 production by measuring IL-12 levels incubated with LPS for 1 hr followed by compound addition measured after 48 hrs by ELISA (reference value: 4839.2 +/- 2.2 pg/ml). It counts as functional.
A further series deals with J774.A1. Nature of the series: Antiinflammatory activity in mouse J774A.1 cells assessed as inhibition of LPS-induced IL-1beta production by measuring IL-1beta levels incubated with LPS for 1 hr followed by compound addition measured after 24 hrs by ELISA (reference value: 382.3 +/- 50 pg/ml). It counts as functional.
Series [9] concerns RAW264.7. Nature of the series: Immunomodulatory activity in LPS-stimulated mouse RAW264.7 cells assessed as decrease in CD80 expression at 50 uM incubated with LPS for 1 hr followed by compound addition measured after 24 hrs by flow cytometry. It counts as functional, cell-based. The method, boiled down:
(§2)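 RAW 264.7 cells (4 x 10⁵/well, triplicate) given E. coli LPS 1 µg/mL for 1 h, then treated at 50 µM for 24 h. Cells Fc-blocked with anti-CD16/32 and stained with FITC anti-CD80, anti-CD86 or anti-MHC II (I-A^b). Two independent experiments.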
Background: Flow cytometry measures light scatter and fluorescence of single cells or particles in a stream.

Series [10] has as its system RAW264.7. The series is described as follows: Cytotoxicity against mouse RAW264.7 cells assessed as reduction in cell viability at >= 100 uM after 48 hrs by MTT assay. It counts as cell-based. The conditions noted are these: raw264.7, 48 h.
The subject of another series is Murine T-cell line. Nature of the series: Antiproliferative activity against Con-A-induced T cells isolated from splenocytes of C57/BL6 mouse at 50 uM incubated with Con-A for 1 hr followed by compound addition measured after 72 hrs by MTT assay. Type of series: functional, cell-based. The essentials: (§3)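 C57BL/6 splenocytes (1x10⁵/well) cultured in RPMI 1640 with 10% FBS. Stimulated 1 h with Con A 5 µg/mL (T cells) or E. coli LPS 1 µg/mL (B cells) at 37°C, 5% CO₂. Treated at 50 µM and cultured 72 h more, then read by MTT. Expressed as % proliferation relative to untreated stimulated cells.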

Series [11] relates to RAW264.7. The series is described as follows: Antiinflammatory activity in mouse RAW264.7 cells assessed as inhibition of LPS/IFNgamma-induced NO production by measuring NO levels incubated with LPS/IFNgamma for 1 hr followed by compound addition measured after 48 hrs by Griess assay (reference value: 55 +/- 2.6 microM). It counts as functional.
The subject of series [12] is Mus musculus. The series is described as follows: Effect on IL-1beta production in ear tissue of croton oil-induced Balb/c mouse ear edema model at 0.1 mg/ear administered topically immediately post croton oil treatment by ELISA. It counts as functional, organism-based. The method, boiled down:
as §1

The next series relates to B-cell line. Nature of the series: Antiproliferative activity against LPS-induced B cells isolated from splenocytes of C57/BL6 mouse at 50 uM incubated with LPS for 1 hr followed by compound addition measured after 72 hrs by MTT assay. It counts as functional, cell-based. The essentials: as §3
Series [13] deals with Mus musculus. The series is described as follows: Antiinflammatory activity in croton oil-induced Balb/c mouse ear edema model assessed as inhibition of leucocyte infiltration at 0.1 mg/ear administered topically immediately post croton oil treatment and measured after 4 hrs by hematoxylin and eosin staining based light microscopic method. It counts as functional, organism-based. The essentials: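 Ear plugs from the 4 h croton oil edema test in Balb/c mice were fixed 24 h in 70% ethanol, kept in 10% formalin, paraffin-embedded and cut at 4 µm. Sections stained with H&E and leucocyte infiltration judged qualitatively by light microscopy at 400x.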

Series [14] has as its system RAW264.7. Nature of the series: Antiinflammatory activity in mouse RAW264.7 cells assessed as inhibition of LPS-induced TNFalpha production by measuring TNFalpha levels incubated with LPS for 1 hr followed by compound addition measured after 48 hrs by ELISA (reference value: 58.6 +/- 7.4 ng/ml). It counts as functional.
The subject of series [15] is RAW264.7. The series is described as follows: Immunomodulatory activity in LPS-stimulated mouse RAW264.7 cells assessed as decrease in MHC-2 expression at 50 uM incubated with LPS for 1 hr followed by compound addition measured after 24 hrs by flow cytometry. It counts as functional, cell-based. The essentials: as §2
The subject of series [16] is Mus musculus. Nature of the series: Antiinflammatory activity in Balb/c mouse ear edema model assessed as inhibition of croton oil-induced ear edema at 0.1 mg/ear administered topically immediately post croton oil treatment and measured after 4 hrs relative to control. It counts as functional. The method, boiled down: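 Female Balb/c mice 8–10 weeks old (n = 6/group). 20 µL of 2.5% v/v croton oil applied to the inner surface of the right ear, acetone vehicle to the left. Treatment given topically straight after, 0.1 mg/ear in 20 µL, with acetone as negative control. Killed at 4 h and 6 mm plugs taken from both ears. Edema read as right minus left ear plug weight, mean S.D.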

Series [17] concerns RAW264.7. Nature of the series: Antiinflammatory activity in mouse RAW264.7 cells assessed as inhibition of LPS/IFNgamma-induced NO production at 50 uM incubated with LPS/IFNgamma for 1 hr followed by compound addition measured after 48 hrs by Griess assay relative to control. It counts as functional.
Series [18] has as its system RAW264.7. The series is described as follows: Immunomodulatory activity in LPS-stimulated mouse RAW264.7 cells assessed as decrease in CD86 expression at 50 uM incubated with LPS for 1 hr followed by compound addition measured after 24 hrs by flow cytometry. Type of series: functional, cell-based. The method, boiled down: as §2

As to `Oc1ccc(/C=C/c2cc(O)cc(O)c2)cc1` [RESVERATROL], the Activity in the series with RAW264.7 [1] is 1.6 ng/mL; in the series on RAW264.7 [4] it was “Non-Toxic”; with RAW264.7 [6], 6.6 ng/mL; in the series with RAW264.7 [8], 1036 pg/mL; in the series with J774.A1, 159.7 pg/mL; in the series on RAW264.7 [10] it was “Toxic”. In addition, the Activity with RAW264.7 [11] came out at 44.5 µM; in the series with RAW264.7 [14], 31 ng/mL. Further, the inhibition result in the series on Mus musculus [2] is “Active”. Also, in [3], the pIC50 was 4.18. In addition, the inhibition entry with Mus musculus [5] and in the series with Mus musculus [7] was “inactive” in each case. Besides, the result in the series on RAW264.7 [9], in the series on Murine T-cell line, with B-cell line and with RAW264.7 [18] was Active. For the same molecule, the result in the series on Mus musculus [12] and with RAW264.7 [15] was inactive. Besides, in the series on Mus musculus [13], the “inhibition of leucocyte infiltration (qualitative)” value was “Active”. Also, in the series with Mus musculus [16], the “inhibition (INH)” value is given as 40%. In the series on RAW264.7 [17], the inhibition at 50 µM is 25%.
